Experimental data as given in ChEMBL document CHEMBL1142866, “Synthesis and preliminary evaluation of 18F- or 11C-labeled bicyclic nucleoside analogues as potential probes for imaging varicella-zoster virus thymidine kinase gene expression using positron emission tomography” (J Med Chem, 2007).

Assays:
Thymidine kinase = biological target: T1, Thymidine kinase (Human alphaherpesvirus 1, UniProt Q9QNF7); assay: Inhibition of recombinant HSV-1 TK assessed as [CH3-H3]dThd phosphorylation
T1 sequence (Q9QNF7 whole entry): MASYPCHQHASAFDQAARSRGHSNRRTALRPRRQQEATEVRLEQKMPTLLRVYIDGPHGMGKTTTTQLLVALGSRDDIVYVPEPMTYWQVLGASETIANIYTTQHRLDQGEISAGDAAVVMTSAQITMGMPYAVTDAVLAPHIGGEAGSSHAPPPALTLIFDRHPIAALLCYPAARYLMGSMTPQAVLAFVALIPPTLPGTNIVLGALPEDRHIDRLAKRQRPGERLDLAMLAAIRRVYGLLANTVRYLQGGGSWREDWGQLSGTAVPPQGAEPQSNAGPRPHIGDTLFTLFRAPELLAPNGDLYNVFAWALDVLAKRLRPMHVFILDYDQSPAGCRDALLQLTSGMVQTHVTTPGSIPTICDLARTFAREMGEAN
In short: (§1)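 Purified recombinant VZV TK (7.75 ng), HSV-1 TK (226 ng) or cytosolic TK-1 (455 ng). Buffer: 50 mM Tris-HCl pH 8.0, 2.5 mM MgCl2, 10 mM DTT, 2.5 mM ATP, 1.0 mg/mL BSA, 10 mM NaF, 1 µM [CH3-3H]dThd final. Incubated 30 min at 37 °C (linear range) with graded compound concentrations. Product caught on DE-81 disks, washed, scintillation-counted. IC50 is 50% inhibition of dThd phosphorylation.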

[1] = Inhibition of recombinant VZV TK assessed as [CH3-H3]dThd phosphorylation; design: species or system Human alphaherpesvirus 3; in short: as §1
[2] = biological target: T2, Thymidine kinase, cytosolic (Homo sapiens, UniProt P04183); assay: Inhibition of recombinant cytosolic TK-1 assessed as [CH3-H3]dThd phosphorylation; in short: as §1
T2 sequence (P04183 whole entry): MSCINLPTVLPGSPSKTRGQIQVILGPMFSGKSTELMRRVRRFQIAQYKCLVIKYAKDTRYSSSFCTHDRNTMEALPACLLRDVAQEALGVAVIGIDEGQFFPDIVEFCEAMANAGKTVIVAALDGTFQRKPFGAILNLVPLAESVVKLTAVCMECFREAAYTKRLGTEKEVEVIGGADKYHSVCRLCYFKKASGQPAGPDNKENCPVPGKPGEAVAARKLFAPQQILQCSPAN

Brain [3] = assay: Biodistribution in brain of NMRI mouse after 2 mins; type: ADME, organism-based; details: in vivo
In short: (§2)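 Male NMRI mice (30-40 g) under ketamine/xylazine i.p. anesthesia received 0.1 mL of HPLC-purified 18F tracer (0.1 mCi/mL) or 11C tracer (1 mCi/mL) in water for injection via tail vein. Killed by decapitation at 2 or 60 min (n = 3 per time). Blood, organs and carcass weighed and gamma-counted. %ID = organ cpm/total cpm recovered. Blood mass taken as 7% of body mass. Mean ± SD.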

[4] = Biodistribution in spleen/pancreas of NMRI mouse after 2 mins; type: ADME, organism-based; details: in vivo; in short: as §2
Liver [5] = assay: Biodistribution in liver of NMRI mouse assessed as standard uptake value after 60 mins; type: ADME, organism-based; details: in vivo, 1 h
Heart [6] = assay: Biodistribution in heart of NMRI mouse assessed as standard uptake value after 60 mins; type: ADME, organism-based; details: in vivo, 1 h
[7] = Biodistribution in urine of NMRI mouse after 2 mins; type: ADME, organism-based; details: in vivo; in short: as §2
[8] = Biodistribution in carcass of NMRI mouse after 60 mins; type: ADME, organism-based; details: in vivo, 1 h; in short: as §2
Kidney [9] = assay: Biodistribution in kidney of NMRI mouse after 2 mins; type: ADME, organism-based; details: in vivo; in short: as §2
[10] = Partition coefficient, log P at pH 7.4; type: physicochemical; details: octanol/water
In short: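 HPLC-purified radiotracer partitioned between 1-octanol and 0.025 M phosphate buffer pH 7.4. Vortexed 2 min at room temperature, centrifuged 5 min, aliquots of both phases gamma-counted. P = octanol cpm/buffer cpm after density and mass correction; n = 6.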

[11] = Drug uptake in human 293T cells transduced with VZV-tk gene after 1 hr; type: ADME, cell-based; details: hek-293t
In short: (§3)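 Lentivirally transduced 293T cells (VZV-tk or LacZ control) plated in triplicate at 200 000 cells/well. After 24 h, 0.25 mL fresh medium with 5 µCi of the 18F tracer (3 h) or 30 µCi of the 11C tracer (1 h) added; 37 °C, 5% CO2. Cells washed thrice with ice-cold PBS, lysed, gamma-counted. Uptake given as % total radioactivity per mg protein (Bio-Rad assay); n = 3, unpaired two-sided t-test.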

[12] = Biodistribution in spleen/pancreas of NMRI mouse assessed as standard uptake value after 60 mins; type: ADME, organism-based; details: in vivo, 1 h
Kidney [13] = assay: Biodistribution in kidney of NMRI mouse assessed as standard uptake value after 2 mins; type: ADME, organism-based; details: in vivo
Brain [14] = assay: Biodistribution in brain of NMRI mouse after 60 mins; type: ADME, organism-based; details: in vivo, 1 h; in short: as §2
[15] = Drug uptake in human 293T cells transduced with LacZ gene after 1 hr; type: ADME, cell-based; details: hek-293t; in short: as §3
Lung [16] = assay: Biodistribution in lung of NMRI mouse after 2 mins; type: ADME, organism-based; details: in vivo; in short: as §2
Kidney [17] = assay: Biodistribution in kidney of NMRI mouse assessed as standard uptake value after 60 mins; type: ADME, organism-based; details: in vivo, 1 h
[18] = Biodistribution in carcass of NMRI mouse after 2 mins; type: ADME, organism-based; details: in vivo; in short: as §2
Brain [19] = assay: Biodistribution in brain of NMRI mouse assessed as standard uptake value after 2 mins; type: ADME, organism-based; details: in vivo
Plasma [20] = assay: Metabolic stability in mouse plasma assessed as radioactivity after 2 mins; type: ADME, cell-free
In short: (§4)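 Normal mice given 0.35-0.4 mCi of 11C tracer i.v. and decapitated at 2 or 30 min (plasma; one mouse per time) or 30/60 min (urine). EDTA plasma separated by centrifugation; urine used untreated. Samples spiked with authentic compound and run on Oasis HLB in series with C18, eluted with 0.05 M ammonium acetate/acetonitrile 70:30 at 1 mL/min. 1-mL fractions gamma-counted; intact tracer taken as % recovered radioactivity.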

[21] = Biodistribution in spleen/pancreas of NMRI mouse after 60 mins; type: ADME, organism-based; details: in vivo, 1 h; in short: as §2
Heart [22] = assay: Biodistribution in heart of NMRI mouse after 60 mins; type: ADME, organism-based; details: in vivo, 1 h; in short: as §2
[23] = Ratio of drug uptake in LV-VZVTK-1-P transduced cells to LV-LacZ-I-P transduced 293T cells after 1 hr; type: ADME, cell-based; details: human
In short: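 Lentivirally transduced 293T cells (VZV-tk or LacZ control), plated in triplicate at 200 000 cells/well. After 24 h, given fresh medium with 30 µCi HPLC-purified 11C-labelled tracer per well, then 1 h at 37 °C in 5% CO2. Washed thrice in ice-cold PBS, lysed, gamma-counted, normalized to Bio-Rad protein (% total radioactivity/mg protein). VZV-tk/LacZ ratio, n = 3, unpaired Student t-test.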

Liver [24] = assay: Biodistribution in liver of NMRI mouse after 2 mins; type: ADME, organism-based; details: in vivo; in short: as §2
[25] = Metabolic stability in mouse urine after 60 mins; type: ADME, tissue-based; details: read-out: Stability; in short: as §4
Lung [26] = assay: Biodistribution in lung of NMRI mouse assessed as standard uptake value after 2 mins; type: ADME, organism-based; details: in vivo
Lung [27] = assay: Biodistribution in lung of NMRI mouse assessed as standard uptake value after 60 mins; type: ADME, organism-based; details: in vivo, 1 h
Blood [28] = assay: Biodistribution in blood of NMRI mouse after 2 mins; type: ADME, organism-based; details: in vivo; in short: as §2
Blood [29] = assay: Biodistribution in blood of NMRI mouse after 60 mins; type: ADME, organism-based; details: in vivo, 1 h; in short: as §2
Heart [30] = assay: Biodistribution in heart of NMRI mouse after 2 mins; type: ADME, organism-based; details: in vivo; in short: as §2
[31] = Biodistribution in spleen/pancreas of NMRI mouse assessed as standard uptake value after 2 mins; type: ADME, organism-based; details: in vivo
Liver [32] = assay: Biodistribution in liver of NMRI mouse assessed as standard uptake value after 2 mins; type: ADME, organism-based; details: in vivo
Plasma [33] = assay: Metabolic stability in mouse plasma assessed as radioactivity after 30 mins; type: ADME, cell-free; details: 0.5 h; in short: as §4
[34] = Biodistribution in urine of NMRI mouse after 60 mins; type: ADME, organism-based; details: in vivo, 1 h; in short: as §2
Kidney [35] = assay: Biodistribution in kidney of NMRI mouse after 60 mins; type: ADME, organism-based; details: in vivo, 1 h; in short: as §2
Blood [36] = assay: Biodistribution in blood of NMRI mouse assessed as standard uptake value after 60 mins; type: ADME, organism-based; details: in vivo, 1 h
Intestine [37] = assay: Biodistribution in intestine of NMRI mouse after 60 mins; type: ADME, organism-based; details: in vivo, 1 h; in short: as §2
Blood [38] = assay: Biodistribution in blood of NMRI mouse assessed as standard uptake value after 2 mins; type: ADME, organism-based; details: in vivo
Lung [39] = assay: Biodistribution in lung of NMRI mouse after 60 mins; type: ADME, organism-based; details: in vivo, 1 h; in short: as §2
Liver [40] = assay: Biodistribution in liver of NMRI mouse after 60 mins; type: ADME, organism-based; details: in vivo, 1 h; in short: as §2
Brain [41] = assay: Biodistribution in brain of NMRI mouse assessed as standard uptake value after 60 mins; type: ADME, organism-based; details: in vivo, 1 h
Heart [42] = assay: Biodistribution in heart of NMRI mouse assessed as standard uptake value after 2 mins; type: ADME, organism-based; details: in vivo
[43] = Metabolic stability in mouse urine after 30 mins; type: ADME, tissue-based; details: read-out: Stability; in short: as §4
Intestine [44] = assay: Biodistribution in intestine of NMRI mouse after 2 mins; type: ADME, organism-based; details: in vivo; in short: as §2

Nc1nc2c(ncn2CCC(CO)CO)c(=O)[nH]1 [PENCICLOVIR]
IC50 (Thymidine kinase): 11 µM

O=c1nc2oc(-c3ccc(F)cc3)cc2cn1[C@H]1C[C@H](O)[C@@H](CO)O1
IC50 [1]: 0.18 µM | IC50 [2]: > 500 µM | IC50 (Thymidine kinase): > 500 µM

[11CH3]Oc1cccc(-c2cc3cn([C@H]4C[C@H](O)[C@@H](CO)O4)c(=O)nc3o2)c1
Drug uptake (Brain [3]): 0 %ID | Drug uptake [4]: 2.4 %ID | Drug uptake (Liver [5]): 0.7 | Drug uptake (Heart [6]): 0 | Drug uptake [7]: 0.2 %ID | Drug uptake [8]: 3.5 %ID | Drug uptake (Kidney [9]): 21.7 %ID | logD [10]: 1.27 | Drug uptake [11]: 12.8% | Drug uptake [12]: 0.1 | Drug uptake (Kidney [13]): 12.4 | Drug uptake (Brain [14]): 0 %ID | Drug uptake [15]: 0.24% | Drug uptake (Lung [16]): 0.7 %ID | Drug uptake (Kidney [17]): 0.2 | Drug uptake [18]: 25.3 %ID | Drug uptake (Brain [19]): 0.1 | Stability (Plasma [20]): 98% | Drug uptake [21]: 0.1 %ID | Drug uptake (Heart [22]): 0 %ID | Ratio [23]: 53 | Drug uptake (Liver [24]): 21.3 %ID | remaining at 1 h [25]: 90% | Drug uptake (Lung [26]): 1 | Drug uptake (Lung [27]): 0 | Drug uptake (Blood [28]): 5.4 %ID | Drug uptake (Blood [29]): 0.2 %ID | Drug uptake (Heart [30]): 0.5 %ID | Drug uptake [31]: 2.7 | Drug uptake (Liver [32]): 3.7 | Stability (Plasma [33]): 80% | Drug uptake [34]: 28.2 %ID | Drug uptake (Kidney [35]): 0.3 %ID | Drug uptake (Blood [36]): 0 | Drug uptake (Intestine [37]): 63.7 %ID | Drug uptake (Blood [38]): 0.8 | Drug uptake (Lung [39]): 0 %ID | Drug uptake (Liver [40]): 3.7 %ID | Drug uptake (Brain [41]): 0 | Drug uptake (Heart [42]): 1 | remaining at 0.5 h [43]: 90% | Drug uptake (Intestine [44]): 25.6 %ID
